Measurements: ChEMBL document CHEMBL1124154, “Polycyclic aryl- and heteroarylpiperazinyl imides as 5-HT1A receptor ligands and potential anxiolytic agents: synthesis and structure-activity relationship studies” (J Med Chem, 1988)

Columns and labels:
Rattus norvegicus = species on record: Rattus norvegicus; assay: Concentration required to produce 50% block in avoidance responding in conditioned avoidance response test in rat; assay type: functional
Outline: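 Trained rats in shelf-jump and/or discrete-trial conditioned avoidance paradigms. Drug given ip or po to at least five rats per dose, with a control session before each drug run. Trials without avoidance (avoidance block) were counted per dose as a percentage of total trials, with control set at 100%. AB50 was taken from a least-squares dose-effect regression line.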

[1] = Partition coefficient (logP); assay type: physicochemical; conditions: octanol/water
D(2) dopamine receptor = D(2) dopamine receptor (Rattus norvegicus, UniProt P61169); assay: In vitro inhibition of [3H]spiperone binding to Dopamine receptor D2 from rat brain limbic tissue; assay type: tissue-based, Limbic system
Outline: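 Limbic tissue (nucleus accumbens, septum, olfactory tubercle) from Sprague-Dawley rats, washed membranes at 0.2-0.3 mg protein. Incubated with 0.3 nM [3H]spiroperidol and a range of drug concentrations, 10 min at 37 °C, in Tris buffer pH 7.1 with NaCl, KCl, CaCl2, ascorbate and pargyline. Filtered through GF/B and counted by scintillation. Nonspecific binding defined with 1 μM (+)-butaclamol.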

[2] = molecular target: T1, 5-hydroxytryptamine receptor 1A (Rattus norvegicus, UniProt P19327); assay: In vitro inhibition of [3H]-8-hydroxy-2-(di-n-propylamino)tetralin binding to 5-hydroxytryptamine 1A receptor from rat hippocampal tissue.
T1 sequence (P19327 whole entry): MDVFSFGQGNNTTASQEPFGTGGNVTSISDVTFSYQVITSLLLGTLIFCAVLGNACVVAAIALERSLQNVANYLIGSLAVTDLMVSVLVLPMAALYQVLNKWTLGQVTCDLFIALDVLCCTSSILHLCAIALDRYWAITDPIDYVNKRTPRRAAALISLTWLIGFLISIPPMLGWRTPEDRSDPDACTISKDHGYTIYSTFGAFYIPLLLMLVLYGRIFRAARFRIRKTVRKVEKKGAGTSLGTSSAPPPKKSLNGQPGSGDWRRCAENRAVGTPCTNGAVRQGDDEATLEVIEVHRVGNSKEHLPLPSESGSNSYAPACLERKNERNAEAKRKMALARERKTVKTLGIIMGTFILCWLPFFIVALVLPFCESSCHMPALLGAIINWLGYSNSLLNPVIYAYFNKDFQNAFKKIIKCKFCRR

[3] = molecular target: D(2) dopamine receptor (Rattus norvegicus) (UniProt P61169); assay: In vitro inhibition of [3H]spiperone binding to dopamine receptor D2 from rat brain limbic tissue at 1 uM; assay type: tissue-based; conditions: Limbic system
[4] = molecular target: T2, 5-hydroxytryptamine receptor 1A (Rattus norvegicus) (UniProt P19327); assay: In vitro inhibition of [3H]-8-hydroxy-2-(di-n-propylamino)tetralin binding to 5-hydroxytryptamine 1A receptor from rat hippocampal tissue at 1 uM; conditions: Hippocampus
T2 sequence (whole entry): T1 sequence (P19327 whole entry)

[5] = Ratio of ED50 stereotyped behavior in mice; assay type: functional

Sequence of D(2) dopamine receptor (P61169 whole entry): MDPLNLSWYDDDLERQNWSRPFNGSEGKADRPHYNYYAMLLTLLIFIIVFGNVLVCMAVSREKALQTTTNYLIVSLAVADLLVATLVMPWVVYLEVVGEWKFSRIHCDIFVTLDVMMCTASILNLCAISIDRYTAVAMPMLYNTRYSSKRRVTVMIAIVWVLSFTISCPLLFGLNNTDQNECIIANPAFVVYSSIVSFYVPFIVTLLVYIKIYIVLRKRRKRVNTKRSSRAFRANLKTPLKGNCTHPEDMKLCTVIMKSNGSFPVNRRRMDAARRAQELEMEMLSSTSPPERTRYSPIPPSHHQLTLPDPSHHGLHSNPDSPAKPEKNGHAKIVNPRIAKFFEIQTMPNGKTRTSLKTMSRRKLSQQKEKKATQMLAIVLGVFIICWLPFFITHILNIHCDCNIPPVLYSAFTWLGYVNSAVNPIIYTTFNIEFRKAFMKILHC
Sequence of D(2) dopamine receptor (Rattus norvegicus) (P61169 whole entry): as above

Row | SMILES | logP [1] | Ki (D(2) dopamine receptor) | Ki [2] | inhibition [3] | inhibition [4] | AB50 (Rattus norvegicus) | Ratio [5]
1 | Cl.O=C1C2C3CCC(C4CCC43)C2C(=O)N1CCCCN1CCN(c2ncccn2)CC1 (stereo unspecified) | 2.09 | 53 nM | 1 nM |  |  | 40 mg/kg | 
2 | O=C1C2C3CS(=O)(=O)CC3C2C(=O)N1CCCCN1CCN(c2cncc(Cl)n2)CC1 (stereo unspecified) |  |  |  | 0% | 35% | 40 mg/kg | 
3 | O=C1C2C3C=CC(C3)C2C(=O)N1CCCCN1CCN(c2cncc(Cl)n2)CC1 (stereo unspecified) |  |  |  | 1% | 74% | 40 mg/kg | 
4 | O=C1C2C3C=CC(C4C=CC43)C2C(=O)N1CCCCN1CCN(c2cncc(Cl)n2)CC1 (stereo unspecified) |  |  |  | 50% |  | 40 mg/kg | 
5 | Cl.O=C1C2C3C=CC(C4CC34)C2C(=O)N1CCCCN1CCN(c2cccc(C(F)(F)F)c2)CC1 (stereo unspecified) |  |  | 26 nM | 91% |  | 44 mg/kg | 
6 | O=C1C2C3C=CC(C4CC34)C2C(=O)N1CCCCC1CCN(c2cncc(Cl)n2)CC1 (stereo unspecified) |  |  |  | 21% | 8% | 40 mg/kg | 
7 | O=C1C2C3C=CC(C3)C2C(=O)N1CCCCN1CCN(c2nccnc2Cl)CC1 (stereo unspecified) |  |  | 37 nM | 48% |  | 40 mg/kg | 
8 | Cl.O=C1C2C3C=CC(C4C=CC43)C2C(=O)N1CCCCN1CCN(c2ncccn2)CC1 (stereo unspecified) | 1.79 |  |  | 59% |  | 13 mg/kg | 7.6
9 | Cl.O=C1C2C3C=CC(C4CC34)C2C(=O)N1CCCCc1ccncc1 (stereo unspecified) |  |  |  | 0% | 0% | >40 mg/kg | 
10 | O=C1C2C3C=CC(CCCC3)C2C(=O)N1CCCCN1CCN(c2cncc(Cl)n2)CC1 (stereo unspecified) |  |  |  |  |  | 25 mg/kg | 
11 | O=C1C2CCCCC2C(=O)N1CCCCN1CCN(c2ncccn2)CC1 (stereo unspecified) |  | 374 nM |  |  |  | 6 mg/kg | 
12 | O=C1C2C3CCC(C4CC43)C2C(=O)N1CCCCN1CCN(c2cncc(Cl)n2)CC1 (stereo unspecified) |  |  |  | 49% | 72% | 40 mg/kg | 
13 | Cl.O=C1C2C3C=CC(C4CCC34)C2C(=O)N1CCCCN1CCN(c2cccc(C(F)(F)F)c2)CC1 (stereo unspecified) |  |  | 57 nM | 99% |  | 40 mg/kg | 
14 | O=C1[C@@H]2[C@H]3CC[C@H](C3)[C@@H]2C(=O)N1CCCCN1CCN(c2ncccn2)CC1 [TANDOSPIRONE] |  |  | 9 nM |  |  | 28 mg/kg | 
15 | O=C1C2C3CS(=O)(=O)CC3C2C(=O)N1CCCCN1CCN(c2nccnc2Cl)CC1 (stereo unspecified) |  |  |  | 0% | 28% | 40 mg/kg | 
16 | O=C1C2C3C=CC(C4CCC34)C2C(=O)N1CCCCN1CCN(c2ccc(Cl)nn2)CC1 (stereo unspecified) |  | 1920 nM |  |  |  | >40 mg/kg | 
17 | Cl.O=C1C2C3C=CC(C4C=CC43)C2C(=O)N1CCCCN1CCN(c2cccc(C(F)(F)F)c2)CC1 (stereo unspecified) |  |  | 25 nM | 96% |  | 40 mg/kg | 
18 | O=C1C2C3C=CC(C4CC34)C2C(=O)N1CCCCN1CCN(c2cncc(Cl)n2)CC1 (stereo unspecified) |  |  |  |  |  | 40 mg/kg | 
19 | O=C1C2C3C=CC(C4CCC34)C2C(=O)N1CCCCN1CCN(c2cccc(Cl)c2)CC1 (stereo unspecified) |  |  | 19 nM | 87% |  | 40 mg/kg | 
20 | CC(C)=C1C2C=CC1C1C(=O)N(CCCCN3CCN(c4cncc(Cl)n4)CC3)C(=O)C21 (stereo unspecified) |  | 968 nM |  |  |  | 40 mg/kg | 
21 | Cl.O=C1C2C3C=CC(C4C=CC43)C2C(=O)N1CCCCN1CCN(c2ccc(C(F)(F)F)cn2)CC1 (stereo unspecified) |  |  |  | 31% | 40% | >40 mg/kg | 
22 | Cl.O=C1C2C3C=CC(C4CCC34)C2C(=O)N1CCCCN1CCN(c2ncccn2)CC1 (stereo unspecified) | 2.02 |  | 1.3 nM |  |  | 47 mg/kg | 
23 | Cl.O=C1N(CCCCN2CCN(c3ncccn3)CC2)C(=O)C23C4C=CC(C4)C12C1C=CC3C1 (stereo unspecified) |  |  |  | 53% |  | 40 mg/kg | 
24 | Cl.O=C1C2C3C=CC(CCC3)C2C(=O)N1CCCCc1ccncc1 (stereo unspecified) |  |  |  | 6% | 0% | 40 mg/kg | 
25 | Cl.O=C1C2C3CCC(C4CC43)C2C(=O)N1CCCCN1CCN(c2ncccn2)CC1 (stereo unspecified) | 1.83 |  |  |  |  | 34 mg/kg | 
26 | Cl.O=C1C2C3CCC(C4CC43)C2C(=O)N1CCCCN1CCN(c2cccc(C(F)(F)F)c2)CC1 (stereo unspecified) |  |  | 20 nM | 92% |  | >40 mg/kg | 
27 | Cl.O=C1N(CCCCN2CCN(c3ncccn3)CC2)C(=O)C23C4CCC(C4)C12C1CCC3C1 (stereo unspecified) |  |  |  | 63% |  | 40 mg/kg | 
28 | Cl.O=C1C2C3CCCC(CC3)C2C(=O)N1CCCCN1CCN(c2ccc(C(F)(F)F)cn2)CC1 (stereo unspecified) |  |  |  | 33% | 71% | >40 mg/kg | 
29 | O=C1C2C3C=CC(C4C=CC43)C2C(=O)N1CCCCN1CCN(c2cccc(Cl)c2)CC1 (stereo unspecified) |  |  | 41 nM | 3% |  | >40 mg/kg | 

The next lines start with results.

Row | logP [1] | Ki (D(2) dopamine receptor) | Ki [2] | inhibition [3] | inhibition [4] | SMILES | AB50 (Rattus norvegicus) | Ratio [5]
30 |  |  |  |  | 98% | O=C1N(CCCCN2CCN(c3cncc(Cl)n3)CC2)C(=O)C23C4C=CC(C4)C12C1C=CC3C1 (stereo unspecified) | >40 mg/kg | 
31 |  |  | 5 nM | 74% |  | Cl.O=C1C2C3CCCC(CC3)C2C(=O)N1CCCCN1CCN(c2ncccn2)CC1 (stereo unspecified) | 40 mg/kg | 
32 |  |  | 14 nM | 100% |  | O=C1C2C3C=CC(C4CC34)C2C(=O)N1CCCCN1CCN(c2cccc(Cl)c2)CC1 (stereo unspecified) | 40 mg/kg | 
33 | 1.94 |  |  | 53% |  | Cl.O=C1C2C3C=CC(CCC3)C2C(=O)N1CCCCN1CCN(c2ncccn2)CC1 (stereo unspecified) | 40 mg/kg | 
34 |  |  |  | 43% |  | O=C1C2C3C=CC(CCC3)C2C(=O)N1CCCCN1CCN(c2cncc(Cl)n2)CC1 (stereo unspecified) | 68 mg/kg | 
35 |  |  |  | 19% |  | O=C1C2C3C=CC(C3)C2C(=O)N1CCCCN1CCN(c2ccc(Cl)nn2)CC1 (stereo unspecified) | 40 mg/kg | 
36 |  |  | 17 nM | 97% |  | Cl.O=C1C2C3CCCC(CC3)C2C(=O)N1CCCCN1CCN(c2cccc(C(F)(F)F)c2)CC1 (stereo unspecified) | >40 mg/kg | 
37 |  |  |  | 13% | 46% | Cl.O=C1C2C3C=CC(C4C=CC43)C2C(=O)N1CCCCN1CCN(c2cnccn2)CC1 (stereo unspecified) | 40 mg/kg | 
38 |  |  |  | 0% | 44% | Cl.O=C1C2C3CS(=O)(=O)CC3C2C(=O)N1CCCCN1CCN(c2ncccn2)CC1 (stereo unspecified) | >40 mg/kg | 
39 |  |  | 162 nM | 49% |  | O=C1C2C3CCCC(CC3)C2C(=O)N1CCCCN1CCN(c2cncc(Cl)n2)CC1 (stereo unspecified) | >40 mg/kg | 
40 |  |  | 26 nM | 75% |  | O=C1C2C3CCC(C4CC43)C2C(=O)N1CCCCN1CCN(c2nccnc2Cl)CC1 (stereo unspecified) | 61 mg/kg | 
41 |  |  | 1.3 nM | 100% | 100% | COc1ccccc1N1CCN(CCCCN2C(=O)C3C4C=CC(C5C=CC54)C3C2=O)CC1.Cl (stereo unspecified) | 19 mg/kg | 
42 |  |  |  | 39% | 47% | Cl.Cn1nnnc1N1CCN(CCCCN2C(=O)C3C4C=CC(C5CCC45)C3C2=O)CC1 (stereo unspecified) | 40 mg/kg | 
43 |  | 2330 nM |  |  |  | O=C1C2C3C=CC(C4CC34)C2C(=O)N1CCCCN1CCN(c2ccc(Cl)nn2)CC1 (stereo unspecified) | 40 mg/kg | 
44 | 1.36 | 248 nM | 42 nM |  |  | O=C1C2C3C=CC(C3)C2C(=O)N1CCCCN1CCN(c2ncccn2)CC1 (stereo unspecified) | 5 mg/kg | 
45 |  |  | 129 nM | 14% |  | Cl.O=C1N(CCCCN2CCN(c3cnccn3)CC2)C(=O)C23C4C=CC(C4)C12C1C=CC3C1 (stereo unspecified) | 40 mg/kg | 
46 |  |  | 51 nM |  |  | O=C1C2C3CCC(C4CCC43)C2C(=O)N1CCCCN1CCN(c2cncc(Cl)n2)CC1 (stereo unspecified) | >40 mg/kg | 
47 |  |  | 190 nM |  |  | O=C1C2C3C=CC(C4CCC34)C2C(=O)N1CCCCN1CCN(c2cncc(Cl)n2)CC1 (stereo unspecified) | 40 mg/kg | 
48 | 1.73 | 488 nM | 38 nM |  |  | Cl.O=C1C2C3C=CC(C4CC34)C2C(=O)N1CCCCN1CCN(c2ncccn2)CC1 (stereo unspecified) | 40 mg/kg | 
49 |  |  |  |  | 23% | O=C1N(CCCCN2CCN(c3cncc(Cl)n3)CC2)C(=O)C23C4CCC(C4)C12C1CCC3C1 (stereo unspecified) | 40 mg/kg | 
50 |  |  |  | 40% | 55% | Cl.O=C1C2C3C=CC(C4CC34)C2C(=O)N1CCCCN1CCN(c2ccc(C(F)(F)F)cn2)CC1 (stereo unspecified) | 40 mg/kg | 
